Active and inactive are the calls of the source. The calls are words filed in the database; no cut-off is given here.
Columns and labels:
Mus musculus [1] = experiment: Antiinflammatory activity in DSS- induced C57BL/6 mouse colon colitis model assessed as cellular infiltration of mononuclear macrophages/neutrophils at 10 mg/kg, ip after 24 hrs by hematoxylin/eosin staining based assay; format: functional, organism-based
Outline: (§1)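 Colitis induced in female C57BL/6 mice as 2.5% DSS in drinking water for 5 days, then 5 days of water. Dosing ip or 5-ASA ig until sacrifice at day 10. Colons fixed in 10% buffered formalin (pH 7.4) for at least 24 h. Sections scored for cellular infiltration, mucosal lesion and crypt damage to give a histologic score.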

Mus musculus [2] = experiment: Antiinflammatory activity in DSS- induced C57BL/6 mouse colon colitis model assessed as inhibition of IL6 expression at 5 to 10 mg/kg, ip after 24 hrs by hematoxylin staining based assay; format: functional, organism-based
Outline: (§2)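 Colons come from the same DSS model, fixed in 10% buffered formalin for at least 24 h. Paraffin sections were deparaffinized. Antigen was retrieved in 10 mM sodium citrate with 0.1% Tween 20 at 100 °C for 20 min. Primary antibody was applied in PBS with 5% BSA and 10% goat serum, then HRP polymer at room temperature for 30 min. Detection was DAB with hematoxylin counterstain. IL-6 and COX-2 positive labeling was counted automatically. Mean ± SD.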

Mus musculus [3] = experiment: Antiinflammatory activity in DSS- induced C57BL/6 mouse colon colitis model assessed as mucosal/submucosal lesion at 10 mg/kg, ip after 24 hrs by hematoxylin/eosin staining based assay; format: functional, organism-based; outline: as §1
Sphingosine kinase 1 = Sphingosine kinase 1 (Homo sapiens, UniProt Q9NYA1); experiment: Inhibition of GST-tagged full length human recombinant SPHK1 expressed in baculovirus using sphingosine as substrate preincubated for 10 mins measured after 1 hr by ADP-quest assay
Sphingosine kinase 1, sequence (Q9NYA1 whole entry): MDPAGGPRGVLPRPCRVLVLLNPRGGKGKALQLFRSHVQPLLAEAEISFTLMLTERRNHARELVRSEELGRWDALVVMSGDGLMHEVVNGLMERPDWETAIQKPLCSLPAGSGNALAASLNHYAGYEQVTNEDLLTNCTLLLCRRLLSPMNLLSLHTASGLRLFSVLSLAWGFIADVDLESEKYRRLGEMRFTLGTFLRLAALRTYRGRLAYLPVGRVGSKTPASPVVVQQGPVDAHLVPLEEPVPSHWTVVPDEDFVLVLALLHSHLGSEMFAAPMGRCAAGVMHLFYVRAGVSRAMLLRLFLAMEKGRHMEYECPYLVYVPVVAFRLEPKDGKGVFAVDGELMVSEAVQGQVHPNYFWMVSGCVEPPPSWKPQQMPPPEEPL

Mus musculus [4] = experiment: Antiinflammatory activity in DSS- induced C57BL/6 mouse colitis model assessed as colon length at 5 mg/kg, ip after 10 days (reference value: 45.68 +/- 1.34 mm); format: functional
Outline: (§3)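 Female C57BL/6 mice, 6–8 weeks, randomized into five groups. Colitis induced by 2.5% w/v DSS in drinking water for 5 days, then 5 days of normal water. Test agent given ip at 5 or 10 mg/kg, or 5-ASA ig at 50 mg/kg, until study end. Controls were water plus vehicle and DSS plus vehicle. Body weight recorded daily; colon length taken at sacrifice on day 10. Mean ± SD, n = 10.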

Mus musculus [5] = experiment: Antiinflammatory activity in DSS- induced C57BL/6 mouse colitis model assessed as colon length at 10 mg/kg, ip after 10 days (reference value: 45.68 +/- 1.34 mm); format: functional; outline: as §3
Mus musculus [6] = experiment: Antiinflammatory activity in DSS- induced C57BL/6 mouse colitis model assessed as body weight at 10 mg/kg, ip after 10 days (reference value: 15.69 +/- 0.65 g); format: functional; outline: as §3
Mus musculus [7] = experiment: Antiinflammatory activity in DSS- induced C57BL/6 mouse colon colitis model assessed as degeneration/necrosis of crypt cells at 10 mg/kg, ip after 24 hrs by hematoxylin/eosin staining based assay; format: functional, organism-based; outline: as §1
Mus musculus [8] = experiment: Antiinflammatory activity in DSS- induced C57BL/6 mouse colon colitis model assessed as inhibition of COX2 expression at 5 to 10 mg/kg, ip after 24 hrs by hematoxylin staining based assay; format: functional, organism-based; outline: as §2
Sphingosine kinase 2 = molecular target: T1, Sphingosine kinase 2 (Homo sapiens, UniProt Q9NRA0); experiment: Inhibition of GST-tagged full length human recombinant SPHK2 expressed in baculovirus using sphingosine as substrate preincubated for 10 mins measured after 1 hr by ADP-quest assay
T1 sequence (Q9NRA0 whole entry): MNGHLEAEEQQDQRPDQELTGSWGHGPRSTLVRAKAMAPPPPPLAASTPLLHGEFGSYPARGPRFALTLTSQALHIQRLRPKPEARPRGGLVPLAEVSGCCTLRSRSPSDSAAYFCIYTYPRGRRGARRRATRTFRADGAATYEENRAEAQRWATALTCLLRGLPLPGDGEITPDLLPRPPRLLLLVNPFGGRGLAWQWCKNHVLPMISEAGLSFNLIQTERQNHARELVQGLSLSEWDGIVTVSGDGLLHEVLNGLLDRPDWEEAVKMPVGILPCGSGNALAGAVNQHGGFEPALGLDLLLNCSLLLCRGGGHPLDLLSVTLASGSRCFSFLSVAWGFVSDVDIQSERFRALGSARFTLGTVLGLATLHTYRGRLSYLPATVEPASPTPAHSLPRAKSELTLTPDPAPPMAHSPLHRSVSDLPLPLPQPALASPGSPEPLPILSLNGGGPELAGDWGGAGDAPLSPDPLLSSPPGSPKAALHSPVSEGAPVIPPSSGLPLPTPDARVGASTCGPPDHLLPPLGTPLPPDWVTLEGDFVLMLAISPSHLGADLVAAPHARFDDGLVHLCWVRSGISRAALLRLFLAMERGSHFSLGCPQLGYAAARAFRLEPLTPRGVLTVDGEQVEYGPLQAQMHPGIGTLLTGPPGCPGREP
Outline: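 Human recombinant SphK1 or SphK2 with sphingosine substrate and ATP, tested in 384-well format. Enzyme was preincubated with compound for 10 min, then the reaction ran at 28 °C for 1 h. ADP Quest reagents A and B were added for 30 min at room temperature. Fluorescence was read at Ex 530/Em 590 nm. Values are mean of n = 3 in triplicate.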

Mus musculus [9] = experiment: Antiinflammatory activity in DSS- induced C57BL/6 mouse colitis model assessed as body weight at 5 mg/kg, ip after 10 days (reference value: 15.69 +/- 0.65 g); format: functional; outline: as §3
Mus musculus [10] = experiment: Antiinflammatory activity in DSS- induced C57BL/6 mouse colitis model assessed as change in body weight at 5 to 10 mg/kg, ip after 7 days; format: functional, organism-based; outline: as §3

COc1cccc(COc2ccc(/C=N/NC(=O)c3cc(O)c(O)c(O)c3)cc2)c1
Activity (Mus musculus [1]): Active | inhibition (Mus musculus [2]): Active | Activity (Mus musculus [3]): Active | IC50 (Sphingosine kinase 1): 4.36 µM | Activity (Mus musculus [4]): 53.04 mm | Activity (Mus musculus [5]): 51.41 mm | Activity (Mus musculus [6]): 17.5 g | Activity (Mus musculus [7]): Active | inhibition (Mus musculus [8]): Active | IC50 (Sphingosine kinase 2): 2.17 µM | Activity (Mus musculus [9]): 17.1 g | Activity (Mus musculus [10]): inactive

From ChEMBL document CHEMBL3813598, “Development of hydroxy-based sphingosine kinase inhibitors and anti-inflammation in dextran sodium sulfate induced colitis in mice” (Bioorg Med Chem, 2016)
